ChEMBL document CHEMBL4689842, “EUbOPEN Chemogenomics Library wave 1” (2021)

System: HEK-293T
Test: Multiplex assay against HEK293T;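 as to Population Tubulin-Different-Phenotype (%): share of the cells with healthy nuclei that show this phenotype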
Format: toxicity, cell-based
Details: human
In short: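 Per cents of healthy-nucleus cells form the tubulin, mitochondrial-mass and membrane-permeability phenotype values. Live cells were stained at seeding with Hoechst33342, BioTracker Green Microtubule Cytoskeleton Dye, MitoTracker Red and Annexin V Alexa Fluor 680. After compound addition they were imaged on a CQ1 microscope at 37°C and 5% CO2, and CellPathfinder machine-learning gating split them into Hoechst high-intensity objects or normal cells, normal cells into healthy, pyknosed or fragmented nuclei, and pyknosed cells into mitotic or apoptotic.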

[1] = 12 h, 1 µM, compound concentration 1 uM, replicate 1
[2] = 12 h, 1 µM, compound concentration 1 uM, replicate 2
[3] = 12 h, 10 µM, compound concentration 10 uM, replicate 1
[4] = 12 h, 10 µM, compound concentration 10 uM, replicate 2
[5] = 24 h, 1 µM, compound concentration 1 uM, replicate 1
[6] = 24 h, 1 µM, compound concentration 1 uM, replicate 2
[7] = 24 h, 10 µM, compound concentration 10 uM, replicate 1
[8] = 24 h, 10 µM, compound concentration 10 uM, replicate 2
[9] = 48 h, 1 µM, compound concentration 1 uM, replicate 1
[10] = 48 h, 1 µM, compound concentration 1 uM, replicate 2
[11] = 48 h, 10 µM, compound concentration 10 uM, replicate 1
[12] = 48 h, 10 µM, compound concentration 10 uM, replicate 2

SMILES: CC(C)[C@H](CO)Nc1nc(Nc2cccc(Cl)c2)c2ncn(C(C)C)c2n1 [PURVALANOLA]
- Population Apoptotic (%) [1]: 48%
- Population Fragmented Nuclei (%) [1]: 8%
- Population Healthy Nuclei (%) [1]: 37%
- Population Hoechst High Intensity Objects (%) [1]: 13%
- Population Membrane Permeable-Phenotype (%) [1]: 5%
- Population Mitochondria Different-Phenotype (%) [1]: 85%
- Population Mitotic Cells (%) [1]: 51%
- Population Normal (%) [1]: 86%
- Population Pyknosed Nuclei (%) [1]: 54%
- Population Tubulin-Different-Phenotype (%) [1]: 53%
- Total Cell Count [1]: 256
- Population Apoptotic (%) [2]: 19%
- Population Fragmented Nuclei (%) [2]: 6%
- Population Healthy Nuclei (%) [2]: 43%
- Population Hoechst High Intensity Objects (%) [2]: 3%
- Population Membrane Permeable-Phenotype (%) [2]: 7%
- Population Mitochondria Different-Phenotype (%) [2]: 33%
- Population Mitotic Cells (%) [2]: 80%
- Population Normal (%) [2]: 96%
- Population Pyknosed Nuclei (%) [2]: 50%
- Population Tubulin-Different-Phenotype (%) [2]: 32%
- Total Cell Count [2]: 201
- Population Apoptotic (%) [3]: 73%
- Population Fragmented Nuclei (%) [3]: 7%
- Population Healthy Nuclei (%) [3]: 27%
- Population Hoechst High Intensity Objects (%) [3]: 12%
- Population Membrane Permeable-Phenotype (%) [3]: 2%
- Population Mitochondria Different-Phenotype (%) [3]: 97%
- Population Mitotic Cells (%) [3]: 26%
- Population Normal (%) [3]: 87%
- Population Pyknosed Nuclei (%) [3]: 64%
- Population Tubulin-Different-Phenotype (%) [3]: 98%
- Total Cell Count [3]: 324
- Population Apoptotic (%) [4]: 53%
- Population Fragmented Nuclei (%) [4]: 6%
- Population Healthy Nuclei (%) [4]: 18%
- Population Hoechst High Intensity Objects (%) [4]: 7%
- Population Membrane Permeable-Phenotype (%) [4]: 5%
- Population Mitochondria Different-Phenotype (%) [4]: 82%
- Population Mitotic Cells (%) [4]: 46%
- Population Normal (%) [4]: 92%
- Population Pyknosed Nuclei (%) [4]: 75%
- Population Tubulin-Different-Phenotype (%) [4]: 97%
- Total Cell Count [4]: 198
- Population Apoptotic (%) [5]: 42%
- Population Fragmented Nuclei (%) [5]: 14%
- Population Healthy Nuclei (%) [5]: 36%
- Population Hoechst High Intensity Objects (%) [5]: 11%
- Population Membrane Permeable-Phenotype (%) [5]: 4%
- Population Mitochondria Different-Phenotype (%) [5]: 75%
- Population Mitotic Cells (%) [5]: 57%
- Population Normal (%) [5]: 88%
- Population Pyknosed Nuclei (%) [5]: 49%
- Population Tubulin-Different-Phenotype (%) [5]: 53%
- Total Cell Count [5]: 295
- Population Apoptotic (%) [6]: 14%
- Population Fragmented Nuclei (%) [6]: 4%
- Population Healthy Nuclei (%) [6]: 63%
- Population Hoechst High Intensity Objects (%) [6]: 3%
- Population Membrane Permeable-Phenotype (%) [6]: 3%
- Population Mitochondria Different-Phenotype (%) [6]: 26%
- Population Mitotic Cells (%) [6]: 85%
- Population Normal (%) [6]: 96%
- Population Pyknosed Nuclei (%) [6]: 31%
- Population Tubulin-Different-Phenotype (%) [6]: 36%
- Total Cell Count [6]: 244
- Population Apoptotic (%) [7]: 75%
- Population Fragmented Nuclei (%) [7]: 6%
- Population Healthy Nuclei (%) [7]: 31%
- Population Hoechst High Intensity Objects (%) [7]: 12%
- Population Membrane Permeable-Phenotype (%) [7]: 2%
- Population Mitochondria Different-Phenotype (%) [7]: 98%
- Population Mitotic Cells (%) [7]: 24%
- Population Normal (%) [7]: 87%
- Population Pyknosed Nuclei (%) [7]: 61%
- Population Tubulin-Different-Phenotype (%) [7]: 96%
- Total Cell Count [7]: 375
- Population Apoptotic (%) [8]: 69%
- Population Fragmented Nuclei (%) [8]: 4%
- Population Healthy Nuclei (%) [8]: 19%
- Population Hoechst High Intensity Objects (%) [8]: 9%
- Population Membrane Permeable-Phenotype (%) [8]: 5%
- Population Mitochondria Different-Phenotype (%) [8]: 94%
- Population Mitotic Cells (%) [8]: 30%
- Population Normal (%) [8]: 90%
- Population Pyknosed Nuclei (%) [8]: 75%
- Population Tubulin-Different-Phenotype (%) [8]: 97%
- Total Cell Count [8]: 200
- Population Apoptotic (%) [9]: 49%
- Population Fragmented Nuclei (%) [9]: 18%
- Population Healthy Nuclei (%) [9]: 42%
- Population Hoechst High Intensity Objects (%) [9]: 13%
- Population Membrane Permeable-Phenotype (%) [9]: 3%
- Population Mitochondria Different-Phenotype (%) [9]: 46%
- Population Mitotic Cells (%) [9]: 50%
- Population Normal (%) [9]: 86%
- Population Pyknosed Nuclei (%) [9]: 40%
- Population Tubulin-Different-Phenotype (%) [9]: 38%
- Total Cell Count [9]: 347
- Population Apoptotic (%) [10]: 13%
- Population Fragmented Nuclei (%) [10]: 7%
- Population Healthy Nuclei (%) [10]: 77%
- Population Hoechst High Intensity Objects (%) [10]: 4%
- Population Mitochondria Different-Phenotype (%) [10]: 12%
- Population Mitotic Cells (%) [10]: 86%
- Population Normal (%) [10]: 95%
- Population Pyknosed Nuclei (%) [10]: 15%
- Population Tubulin-Different-Phenotype (%) [10]: 26%
- Total Cell Count [10]: 414
- Population Apoptotic (%) [11]: 85%
- Population Fragmented Nuclei (%) [11]: 8%
- Population Healthy Nuclei (%) [11]: 50%
- Population Hoechst High Intensity Objects (%) [11]: 12%
- Population Mitochondria Different-Phenotype (%) [11]: 99%
- Population Mitotic Cells (%) [11]: 14%
- Population Normal (%) [11]: 87%
- Population Pyknosed Nuclei (%) [11]: 41%
- Population Tubulin-Different-Phenotype (%) [11]: 99%
- Total Cell Count [11]: 366
- Population Apoptotic (%) [12]: 89%
- Population Fragmented Nuclei (%) [12]: 6%
- Population Healthy Nuclei (%) [12]: 38%
- Population Hoechst High Intensity Objects (%) [12]: 5%
- Population Membrane Permeable-Phenotype (%) [12]: 2%
- Population Mitochondria Different-Phenotype (%) [12]: 94%
- Population Mitotic Cells (%) [12]: 10%
- Population Normal (%) [12]: 94%
- Population Pyknosed Nuclei (%) [12]: 55%
- Population Tubulin-Different-Phenotype (%) [12]: 94%
- Total Cell Count [12]: 190
